Assay [1] deals with Staphylococcus aureus. Put plainly: Antimicrobial activity against vancomycin-intermediate-, methicillin-resistant Staphylococcus aureus 555 by microdilution method. The assay is classed as functional.
Assay [2] relates to Staphylococcus aureus. Put plainly: Antimicrobial activity against vancomycin-intermediate-, methicillin-resistant Staphylococcus aureus 1287 assessed as time required to induce sub-MIC effect at 0.4 times MIC […] by plate counting method. It is filed as functional. The gist of the method:
(§1)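 SME, viable plate count method: no prior drug exposure. About 5 × 10^6 CFU/ml in Mueller-Hinton broth at 35°C received 0.2, 0.3 or 0.4× MIC, alongside a drug-free tube. Counts were taken at the start, then every 2 h until McFarland no. 1 turbidity, as log10 CFU/ml against time. Two separate experiments, each with a new inoculum.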

Assay [3] deals with Staphylococcus aureus. The experiment in a line: Antimicrobial activity against vancomycin-susceptible-, methicillin-resistant Staphylococcus aureus 1130 assessed as time required to induce post antibiotic sub-MIC effect at 0.4 times MIC […] by plate counting method. It is filed as functional. The gist of the method:
(§2)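 After 1 h preexposure to 10× MIC at 35°C and 1:1,000 dilution, cultures were split, and drug was re-added to final 0.2, 0.3 or 0.4× MIC, with a drug-free tube. Viable counts were taken every 2 h until McFarland 1 turbidity. Duration was derived from log10 CFU/ml versus time curves. Two experiments were run, each with a new inoculum.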

The subject of assay [4] is Staphylococcus aureus. The experiment in a line: Antimicrobial activity against vancomycin-susceptible-, methicillin-resistant Staphylococcus aureus 1307 assessed as time required to induce post antibiotic sub-MIC effect at 0.4 times MIC […] by plate counting method. The assay is classed as functional. The gist of the method:
as §2

For assay [5], the system named is Staphylococcus aureus. The experiment in a line: Antimicrobial activity against heterogenous vancomycin-intermediate-, methicillin-resistant Staphylococcus aureus 618 assessed as time required to induce post antibiotic sub-MIC effect at 0.4 times MIC […] by plate counting method. It is filed as functional. The gist of the method:
(§3)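 PAE was first induced with 10× MIC for 1 h at 35°C (inoculum about 5 × 10^6 CFU/ml, Mueller-Hinton broth) and ended by 1:1,000 dilution. Cultures were then split and given 0.2, 0.3 or 0.4× MIC, with one tube left without drug. Viable counts were taken before exposure, after dilution, then every 2 h until McFarland no. 1 turbidity. Two separate experiments, each with a new inoculum.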

Assay [6] has as its system Staphylococcus aureus. Put plainly: Antimicrobial activity against vancomycin-resistant-, methicillin-resistant Staphylococcus aureus 510 by microdilution method. It is filed as functional.
Assay [7] concerns Streptococcus pyogenes. Put plainly: Antimicrobial activity against Streptococcus pyogenes HMC 414 by microdilution method. The assay is classed as functional.
The test system of assay [8] is Enterococcus faecalis. The experiment in a line: Antimicrobial activity against Enterococcus faecalis ATCC 29212 assessed as post-antibiotic effect at 10 times MIC pre-exposed to Telavancin for 1 hr by plate counting method. The assay is classed as functional. The gist of the method:
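Organisms were suspended in Mueller-Hinton broth from overnight blood agar colonies at about 5 × 10^6 CFU/ml. Cultures were exposed to telavancin at 10× MIC for 1 h at 35°C in a shaking water bath, then diluted 1:1,000 to remove the drug, with an untreated growth control. Viable counts were taken before exposure, at 0 h, then every 2 h until McFarland no. 1 turbidity. PAE = T − C, the time to a 1 log10 rise. Two experiments.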

The subject of assay [9] is Staphylococcus aureus. The experiment in a line: Antimicrobial activity against vancomycin-susceptible-, methicillin-resistant Staphylococcus aureus 1130 assessed as time required to induce sub-MIC effect at 0.2 times MIC exposed for 2 hrs by plate counting method. The assay is classed as functional. The gist of the method: (§4)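 Sub-MIC effect: cultures not preexposed to drug were diluted and handled as in the PA-SME procedure in Mueller-Hinton broth with final 0.2, 0.3 or 0.4× MIC, plus a drug-free control. Viable plate counts were taken every 2 h until McFarland 1 turbidity. Duration was derived from growth curves. Two experiments were run, each with a new inoculum.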

Assay [10] relates to Staphylococcus aureus. Put plainly: Antimicrobial activity against vancomycin-intermediate-, methicillin-resistant Staphylococcus aureus 555 assessed as time required to induce sub-MIC effect at 0.2 times MIC […] by plate counting method. It is filed as functional. The gist of the method:
as §1

Assay [11] relates to Streptococcus agalactiae. Put plainly: Antimicrobial activity against Streptococcus agalactiae HMC 5 assessed as time required to induce sub-MIC effect at 0.2 times MIC exposed for 2 hrs by plate counting method. It is filed as functional. Put shortly:
(§5)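 Unexposed Mueller-Hinton broth cultures (about 5 × 10^6 CFU/ml, 35°C) were handled as in the PA-SME set but without the 10× MIC pre-exposure. They were diluted 1:1,000, then given telavancin at final 0.2, 0.3 or 0.4× MIC, with a drug-free control. Viable counts were taken every 2 h until McFarland no. 1 turbidity. Effect duration comes from log10 CFU/ml-time plots; two separate experiments with new inocula.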

Assay [12] concerns Staphylococcus aureus. The experiment in a line: Antimicrobial activity against heterogenous vancomycin-intermediate-, methicillin-resistant Staphylococcus aureus 618 assessed as time required to induce post antibiotic sub-MIC effect at 0.2 times MIC pre-exposed to Telavancin […] by plate counting method. The assay is classed as functional. The gist of the method:
as §3

Assay [13] relates to Streptococcus pyogenes. The experiment in a line: Antimicrobial activity against Streptococcus pyogenes HMC 414 assessed as time required to induce post antibiotic sub-MIC effect at 0.2 times MIC pre-exposed to Telavancin for 2 hrs by plate counting method. The assay is classed as functional. To be noted: in the assay text read “for 1 hr” for “for 2 hrs”. Put shortly:
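Mueller-Hinton broth cultures of about 5 × 10^6 CFU/ml were pre-exposed to telavancin at 10× MIC for 1 h at 35°C, then diluted 1:1,000. Telavancin was re-added to final 0.2, 0.3 or 0.4× MIC, alongside a drug-free tube. Viable counts were taken before exposure, after dilution, then every 2 h until McFarland no. 1 turbidity. Duration comes from log10 CFU/ml-versus-time plots; two separate experiments with fresh inocula.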

Assay [14] concerns Staphylococcus aureus. Put plainly: Antimicrobial activity against heterogenous vancomycin-intermediate-, methicillin-resistant Staphylococcus aureus 618 assessed as time required to induce sub-MIC effect at 0.3 times MIC […] by plate counting method. It is filed as functional. The gist of the method:
as §1

In assay [15] the test system is Streptococcus pyogenes. The experiment in a line: Antimicrobial activity against Streptococcus pyogenes HMC 414 assessed as time required to induce sub-MIC effect at 0.3 times MIC exposed for 2 hrs by plate counting method. It is filed as functional. Put shortly: as §5
The test system of assay [16] is Staphylococcus aureus. Put plainly: Antimicrobial activity against heterogenous vancomycin-intermediate-, methicillin-resistant Staphylococcus aureus 618 assessed as time required to induce post antibiotic sub-MIC effect at 0.3 times MIC […] by plate counting method. It is filed as functional. The gist of the method: as §3
Assay [17] relates to Staphylococcus aureus. Put plainly: Antimicrobial activity against vancomycin-intermediate-, methicillin-resistant Staphylococcus aureus 555 assessed as time required to induce post antibiotic sub-MIC effect at 0.3 times MIC […] by plate counting method. The assay is classed as functional. The gist of the method:
as §3

Assay [18] relates to Staphylococcus aureus. The experiment in a line: Antimicrobial activity against vancomycin-intermediate-, methicillin-resistant Staphylococcus aureus 1287 assessed as time required to induce post antibiotic sub-MIC effect at 0.3 times MIC […] by plate counting method. It is filed as functional. The gist of the method: as §3
Assay [19] concerns Staphylococcus aureus. The experiment in a line: Antimicrobial activity against vancomycin-susceptible-, methicillin-resistant Staphylococcus aureus ATCC 33591 assessed as time required to induce sub-MIC effect at 0.4 times MIC exposed for 2 hrs by plate counting method. It is filed as functional. The gist of the method:
as §4

For assay [20], the system named is Staphylococcus aureus. The experiment in a line: Antimicrobial activity against vancomycin-susceptible-, methicillin-resistant Staphylococcus aureus 1130 assessed as time required to induce sub-MIC effect at 0.4 times MIC exposed for 2 hrs by plate counting method. The assay is classed as functional. Put shortly: as §4
Assay [21] deals with Staphylococcus aureus. Put plainly: Antimicrobial activity against vancomycin-susceptible-, methicillin-resistant Staphylococcus aureus 1306 assessed as time required to induce sub-MIC effect at 0.4 times MIC exposed for 2 hrs by plate counting method. The assay is classed as functional. Put shortly: as §4
For assay [22], the system named is Staphylococcus aureus. The experiment in a line: Antimicrobial activity against vancomycin-intermediate-, methicillin-resistant Staphylococcus aureus 1984 assessed as time required to induce post antibiotic sub-MIC effect at 0.2 times MIC pre-exposed to Telavancin for 1 hr by plate counting method.

In brackets after ≈: the same amount, converted by molar mass.

In the case of `CCCCCCCCCCNCCN[C@@]1(C)C[C@H](O[C@H]2[C@H](Oc3c4cc5cc3Oc3ccc(cc3Cl)[C@@H](O)[C@@H](NC(=O)[C@@H](CC(C)C)NC)C(=O)N[C@@H](CC(N)=O)C(=O)N[C@H]5C(=O)N[C@H]3C(=O)N[C@H](C(=O)N[C@H](C(=O)O)c5cc(O)c(CNCP(=O)(O)O)c(O)c5-c5cc3ccc5O)[C@H](O)c3ccc(c(Cl)c3)O4)O[C@H](CO)[C@@H](O)[C@@H]2O)O[C@@H](C)[C@H]1O` [TELAVANCIN], the minimal inhibitory concentration (MIC) in assay [1] is 0.5 µg/mL (≈ 0.285 µM); in [6] it was 0.5 µg/mL (≈ 0.285 µM); in assay [7] it was 0.06 µg/mL (≈ 0.0342 µM). Further, the PAE in assay [2] was 0.8 h; in assay [3], > 10 h; in [4] it was > 10.5 h; in assay [5] it was 10.3 h; in [8] it was 0.3 h; in assay [9] it was 0 h. Besides, the PAE stood at 0.3 h in assay [10]; 0.2 h in assay [11]; 5.7 h in assay [12]; 8.7 h in [13]; 1.5 h in assay [14]; 0 h in assay [15]. For the same molecule, the PAE in assay [16] came to 8.3 h; in assay [17] it was 10.3 h; in assay [18] it was 8.6 h; in [19] it was 2.3 h; in assay [20] it was 6.5 h; in [21] it was 6 h. Moreover, the PAE in assay [22] stood at 6.8 h.

Source of the values: ChEMBL document CHEMBL1629663, “Postantibiotic effects of telavancin against 16 gram-positive organisms” (Antimicrob Agents Chemother, 2009).
